Data set [1] addresses Serine/threonine-protein kinase Chk1 (Homo sapiens) (UniProt O14757). Nature of the data set: Inhibition of recombinant human N-terminal GST-tagged CHK1 (1 to 476 residues) expressed in baculovirus infected Sf21 cells assessed as remaining activity at 10 uM using CHKtide as substrate incubated for 30 mins in presence of [gamma-33P]ATP by filter binding method relative to control. Put shortly:
(§1)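 Robotic radiometric panel assay, 30 min at room temperature (21 °C), with 10 mM magnesium acetate. […] Compound at 1 or 10 µM. Residual activity expressed relative to compound-free control; triplicate average ± S.D.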

The next data set is filed under the species Homo sapiens. Nature of the data set: Inhibition of choline kinase (unknown origin) assessed as remaining activity at 1 uM using choline as substrate incubated for 30 mins in presence of ATP by Kinase Glo assay relative to control. Put shortly: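 Choline kinase assayed with 1 mM choline, 1 μM ATP in 25 mM glycine/NaOH pH 8.5, 67 mM KCl, 5 mM MgCl2, 1 mM DTT, 30 min at room temperature. Stopped with Kinase-Glo Plus, luminescence read after 10 min. Activity relative to control, triplicate.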
Background: Kinase-Glo measures the ATP left after a reaction by luminescence.

The target of data set [2] is 3-phosphoinositide-dependent protein kinase 1 (Homo sapiens) (UniProt O15530). Nature of the data set: Inhibition of recombinant human His6-tagged PDK1 (52 to 556 residues) expressed in baculovirus infected Sf21 cells assessed as remaining activity at 1 uM using PDKtide as substrate incubated for 30 mins in presence of [gamma-33P]ATP by filter binding method relative to control. Put shortly:
as §1

For data set [3], the target named is Tyrosine-protein kinase Lck (Homo sapiens) (UniProt P06239). Description: Inhibition of recombinant human N-terminal His6-tagged LCK (2 to 509 residues) expressed in baculovirus infected Sf21 cells assessed as remaining activity at 1 uM using KVEKIGEGTYGVVYK as substrate incubated for 30 mins in presence of [gamma-33P]ATP by filter binding method relative to control. An outline of the steps: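 Assays ran 30 min at 21 °C, robotically and in the linear range. Remaining activity is given relative to incubations lacking compound, as the average of triplicate determinations ± S.D.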
Sequence of Tyrosine-protein kinase Lck (Homo sapiens) (P06239 2-509 limits assumed): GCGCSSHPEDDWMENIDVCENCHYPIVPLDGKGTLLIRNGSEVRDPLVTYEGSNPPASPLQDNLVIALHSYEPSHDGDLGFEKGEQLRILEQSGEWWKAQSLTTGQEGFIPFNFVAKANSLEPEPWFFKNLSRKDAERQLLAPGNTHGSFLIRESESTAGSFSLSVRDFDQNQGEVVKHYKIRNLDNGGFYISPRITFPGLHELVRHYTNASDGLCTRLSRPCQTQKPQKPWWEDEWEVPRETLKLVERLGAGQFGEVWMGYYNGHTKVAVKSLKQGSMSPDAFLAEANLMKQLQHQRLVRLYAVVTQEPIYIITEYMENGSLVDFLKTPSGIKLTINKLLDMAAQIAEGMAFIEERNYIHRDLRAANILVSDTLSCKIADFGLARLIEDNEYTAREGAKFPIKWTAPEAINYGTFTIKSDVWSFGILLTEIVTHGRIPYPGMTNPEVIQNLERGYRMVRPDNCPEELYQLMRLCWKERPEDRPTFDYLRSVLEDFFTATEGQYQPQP

The target in data set [4] is Serine/threonine-protein kinase D1 (Homo sapiens) (UniProt Q15139). Nature of the data set: Inhibition of recombinant human N-terminal His6-tagged PKD1 (2 to 912 residues) expressed in baculovirus infected Sf21 cells assessed as remaining activity at 10 uM using KKLNRTLSVA as substrate incubated for 30 mins in presence of [gamma-33P]ATP by filter binding method relative to control.
Sequence of Serine/threonine-protein kinase D1 (Homo sapiens) (Q15139 whole entry, looked up, the tested form may be a part): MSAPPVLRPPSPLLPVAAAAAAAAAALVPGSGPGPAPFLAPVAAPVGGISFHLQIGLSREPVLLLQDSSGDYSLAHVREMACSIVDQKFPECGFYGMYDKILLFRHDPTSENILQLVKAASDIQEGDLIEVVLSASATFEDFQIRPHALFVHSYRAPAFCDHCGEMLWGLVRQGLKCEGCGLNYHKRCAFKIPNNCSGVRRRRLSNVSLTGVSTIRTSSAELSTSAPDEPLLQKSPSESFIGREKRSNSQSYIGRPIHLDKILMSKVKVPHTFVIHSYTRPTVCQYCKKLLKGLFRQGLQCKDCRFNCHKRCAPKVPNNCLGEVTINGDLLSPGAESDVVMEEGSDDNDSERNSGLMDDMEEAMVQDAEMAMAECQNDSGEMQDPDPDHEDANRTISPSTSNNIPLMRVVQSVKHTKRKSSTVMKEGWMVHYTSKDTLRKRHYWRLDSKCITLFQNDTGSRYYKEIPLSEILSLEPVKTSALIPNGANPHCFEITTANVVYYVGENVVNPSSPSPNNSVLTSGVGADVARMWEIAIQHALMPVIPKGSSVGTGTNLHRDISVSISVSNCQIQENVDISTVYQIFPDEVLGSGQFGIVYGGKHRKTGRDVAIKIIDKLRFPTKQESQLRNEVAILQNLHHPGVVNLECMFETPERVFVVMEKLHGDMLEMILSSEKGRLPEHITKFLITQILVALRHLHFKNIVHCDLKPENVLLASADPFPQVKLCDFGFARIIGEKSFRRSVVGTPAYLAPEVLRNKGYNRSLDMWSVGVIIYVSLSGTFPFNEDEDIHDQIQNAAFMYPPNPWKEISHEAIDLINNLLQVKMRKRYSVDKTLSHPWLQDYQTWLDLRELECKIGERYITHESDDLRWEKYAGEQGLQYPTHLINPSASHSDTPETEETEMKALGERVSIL

The test system of the next data set is MEF. Nature of the data set: Induction of cell cycle arrest in MEF cells assessed as accumulation at G2 phase at 3 uM incubated for 1 to 3 days by propidium iodide staining based flow cytometric analysis (reference value: 15.4 +/- 2.04%). The class given is toxicity. To be noted: mouse, time 1-3 day. In general terms: In flow cytometry, cells or beads pass a laser one at a time.

Data set [5] addresses Serine/threonine-protein kinase pim-3 (Homo sapiens) (UniProt Q86V86). Description: Inhibition of recombinant human N-terminal His6-tagged PIM3 (2 to 326 residues) expressed in baculovirus infected Sf21 cells assessed as remaining activity at 1 uM using RSRHSSYPAGT as substrate incubated for 30 mins in presence of [gamma-33P]ATP by filter binding method relative to control.

Data set [6] concerns the target Dual specificity mitogen-activated protein kinase kinase 1 (Homo sapiens) (UniProt Q02750). Nature of the data set: Inhibition of recombinant human MKK1 (2 to 393 residues) expressed in Escherichia coli at 10 uM using MBP as substrate incubated for 30 mins in presence of [gamma-33P]ATP by filter binding method relative to control. An outline of the steps:
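Kinase panel run robotically at 21 °C for 30 min, linear in time and enzyme. […] Compound tested at 1 or 10 µM. Activity given as percentage of incubations without compound, mean of triplicates ± S.D.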

The subject of data set [7] is Serine/threonine-protein kinase Sgk1 (Homo sapiens), O00141 [S422D]. Description: Inhibition of recombinant human His6-tagged SGK1 S422D mutant (60 to 431 residues) expressed in baculovirus infected Sf21 cells assessed as remaining activity at 1 uM using GRPRTSSFAEGKK as substrate incubated for 30 mins in presence of [gamma-33P]ATP by filter binding method relative to control. An outline of the steps:
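Incubations ran robotically for 30 min at room temperature (21 °C) under linear conditions. Results are percent activity remaining versus controls without compound, as the mean of triplicates ± S.D.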

Structures are written as SMILES.

One may read the inhibition as the drop in the measured response relative to a control, in per cent.

Sequence of 3-phosphoinositide-dependent protein kinase 1 (Homo sapiens) (O15530 whole entry, the tested form may be a part): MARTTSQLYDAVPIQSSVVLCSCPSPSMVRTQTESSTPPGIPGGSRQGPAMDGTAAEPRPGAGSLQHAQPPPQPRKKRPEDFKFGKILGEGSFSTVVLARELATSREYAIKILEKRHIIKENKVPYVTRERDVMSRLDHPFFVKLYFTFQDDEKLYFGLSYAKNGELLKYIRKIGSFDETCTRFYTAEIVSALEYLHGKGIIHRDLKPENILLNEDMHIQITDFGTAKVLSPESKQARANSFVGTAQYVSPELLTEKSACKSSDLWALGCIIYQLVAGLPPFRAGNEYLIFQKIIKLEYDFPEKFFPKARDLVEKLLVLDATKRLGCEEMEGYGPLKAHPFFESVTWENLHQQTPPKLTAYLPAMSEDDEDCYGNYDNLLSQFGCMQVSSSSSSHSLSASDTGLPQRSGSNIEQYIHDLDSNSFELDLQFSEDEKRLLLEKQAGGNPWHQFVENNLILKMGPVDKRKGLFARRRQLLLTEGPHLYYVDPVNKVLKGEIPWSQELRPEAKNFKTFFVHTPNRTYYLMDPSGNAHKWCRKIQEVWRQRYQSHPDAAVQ
Sequence of Dual specificity mitogen-activated protein kinase kinase 1 (Homo sapiens) (Q02750 whole entry, the tested form may be a part): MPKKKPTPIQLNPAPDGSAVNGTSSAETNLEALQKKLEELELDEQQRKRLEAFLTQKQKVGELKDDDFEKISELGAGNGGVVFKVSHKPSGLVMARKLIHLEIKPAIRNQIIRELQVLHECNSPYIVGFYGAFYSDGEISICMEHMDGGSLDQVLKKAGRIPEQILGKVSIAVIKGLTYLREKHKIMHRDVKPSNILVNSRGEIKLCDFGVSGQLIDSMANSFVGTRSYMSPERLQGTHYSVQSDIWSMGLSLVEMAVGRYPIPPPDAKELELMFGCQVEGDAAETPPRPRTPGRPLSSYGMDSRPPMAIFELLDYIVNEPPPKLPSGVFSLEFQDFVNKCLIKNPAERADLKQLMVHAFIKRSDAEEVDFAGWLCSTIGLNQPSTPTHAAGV
Sequence of Serine/threonine-protein kinase Chk1 (Homo sapiens) (O14757 whole entry, the tested form may be a part): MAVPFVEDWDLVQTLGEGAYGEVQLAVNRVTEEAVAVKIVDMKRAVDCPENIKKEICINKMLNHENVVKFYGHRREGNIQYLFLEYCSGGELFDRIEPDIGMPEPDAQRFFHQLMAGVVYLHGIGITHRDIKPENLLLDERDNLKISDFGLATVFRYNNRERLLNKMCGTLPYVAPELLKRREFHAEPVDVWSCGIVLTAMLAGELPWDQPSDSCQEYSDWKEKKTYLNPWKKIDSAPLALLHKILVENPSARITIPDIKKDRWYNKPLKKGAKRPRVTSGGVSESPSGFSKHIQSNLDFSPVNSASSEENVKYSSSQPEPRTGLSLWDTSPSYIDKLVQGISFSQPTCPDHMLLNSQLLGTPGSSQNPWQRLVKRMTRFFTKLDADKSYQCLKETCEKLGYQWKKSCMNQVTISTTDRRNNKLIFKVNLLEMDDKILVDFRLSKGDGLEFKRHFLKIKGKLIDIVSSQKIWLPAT
Sequence of Serine/threonine-protein kinase Sgk1 (Homo sapiens), O00141 [S422D] (O00141 whole entry S422D, the tested form may be a part): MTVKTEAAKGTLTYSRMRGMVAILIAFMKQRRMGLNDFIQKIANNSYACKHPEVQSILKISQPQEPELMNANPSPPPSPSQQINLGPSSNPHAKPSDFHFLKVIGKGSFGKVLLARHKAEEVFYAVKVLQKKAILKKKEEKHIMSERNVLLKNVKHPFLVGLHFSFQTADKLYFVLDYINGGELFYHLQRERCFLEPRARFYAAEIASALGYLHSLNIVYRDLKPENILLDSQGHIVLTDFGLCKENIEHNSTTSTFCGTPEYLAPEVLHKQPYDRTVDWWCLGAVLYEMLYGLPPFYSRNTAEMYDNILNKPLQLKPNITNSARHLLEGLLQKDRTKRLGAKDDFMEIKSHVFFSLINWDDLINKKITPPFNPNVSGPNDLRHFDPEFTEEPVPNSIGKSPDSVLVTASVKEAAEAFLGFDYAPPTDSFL

For `COc1ccc(-c2ccc3c(N4CCOCC4)nc(N4C[C@@H](C)O[C@@H](C)C4)nc3n2)cc1CO` [Ku-0063794], the Activity in data set [1] is 86%; in the data set listed under Homo sapiens, 102%; in data set [2], 89%; in data set [3] it was 69%; in data set [4] it was 101%; in the data set on MEF, 9.4%. Moreover, the Activity in data set [5] amounted to 114%; in data set [7] it was 76%. For the same molecule, the inhibition in data set [6] stood at 55%.

These data come from ChEMBL document CHEMBL5678799 (Biochem J, 2009).
